Bioassay records as filed in PubChem.
RanGTP-Impb inh: inhibitors of RanGTP-importin-beta interaction, primary screen, biochemical, FRET, CFP-Ran, YFP-importin-beta, homogeneous | Ran GTPase (GTP-bound) - importin-beta complex | cell-free CFP-Ran/YFP-importin-beta FRET ratio | inhibition, % (concentration not given with the values) | 300,000 compounds, 1.1% hits;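 active = more than half of the replicate wells show a fall in the fluorescence ratio signal beyond about 16%, limit read from the data, passing the limit was not always enough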;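 note: 0% = DMSO wells and 100% = Ran loaded with GDP instead of GTP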
Runt-CBFb FRET: inhibitors of RUNX1 Runt–CBFb binding, primary screen, biochemical, FRET, Cerulean-Runt, Venus-CBFb, uHTS; Cerulean-Runt/Venus-CBFb FRET ratio 530/480, 1 h; inhibition, % at 20 µM; 220,000 compounds, 0.46% hits; AID 1496, 2009;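 active = inhibition over about 50% at 20 µM in the single-dose screen, limit read from the data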;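 note: 0% = DMSO wells and 100% = excess unlabeled CBFb competitor control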
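Assay system: Cerulean-tagged RUNX1 Runt domain (FRET donor) fusion protein / Amount: 100 nM each of Venus-CBFb and Cerulean-Runt domain / Medium: Tris buffer pH 7.5 with salts and BSA / Also added: Venus-CBFb 100 nM / Schedule: 1 h complex formation plus 1 h compound treatment, room temperature / Signal: FRET fluorescence / Read-out: loss of energy transfer signal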
Runt-SMMHC FRET: inhibitors of RUNX1 Runt–CBFb-SMMHC binding, primary screen, biochemical, FRET, Cerulean-Runt, Venus-CBFb-SMMHC, uHTS. Runt-related transcription factor 1 (Homo sapiens) + Core-binding factor subunit beta …. Cerulean-Runt/Venus-CBFb-SMMHC FRET ratio 530/480, 1 h. inhibition, % at 20 µM. 220,000 compounds, 0.74% hits. AID 1434, 2008;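 active = mean inhibition across duplicate retests at 20 µM reaching about 50%, limit read from the data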;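 note: 0% = DMSO wells and 100% = wells with excess untagged CBFb-SMMHC; inhibitors lower the FRET ratio by blocking Runt binding to CBFb-SMMHC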
Tb hexokinase: Trypanosoma brucei hexokinase 1 inhibitors, primary screen, biochemical, G6PDH-coupled NADH absorbance, MLSCN library; inhibition, % at 10 µM; hexokinase 1 [Trypanosoma brucei]; recombinant TbHK1, G6PDH-coupled NADH A340; 220,000 compounds, 0.11% hits; AID 1430, 2008;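 active = inhibition of 50% or more in the single-dose primary screen; inactive = inhibition below 50%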
Hck-Nef inh: inhibitors of Nef-activated human Hck kinase, primary screen, biochemical, Z-Lyte FRET, 384-well, Hck-YEEI. 220,000 compounds, 0.68% hits. Recombinant Hck-YEEI plus Nef, Z-Lyte FRET kinase assay. Tyrosine-protein kinase HCK (Homo sapiens), P08631. AID 463187, 2010. inhibition, % at 20 µM;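 active = Hck-Nef kinase inhibition above about 50%, limit read from the data; inactive = inhibition below that limit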;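 note: 0% = DMSO with Hck plus Nef and 100% = Hck alone without Nef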
Target sequence (P08631 whole entry, looked up): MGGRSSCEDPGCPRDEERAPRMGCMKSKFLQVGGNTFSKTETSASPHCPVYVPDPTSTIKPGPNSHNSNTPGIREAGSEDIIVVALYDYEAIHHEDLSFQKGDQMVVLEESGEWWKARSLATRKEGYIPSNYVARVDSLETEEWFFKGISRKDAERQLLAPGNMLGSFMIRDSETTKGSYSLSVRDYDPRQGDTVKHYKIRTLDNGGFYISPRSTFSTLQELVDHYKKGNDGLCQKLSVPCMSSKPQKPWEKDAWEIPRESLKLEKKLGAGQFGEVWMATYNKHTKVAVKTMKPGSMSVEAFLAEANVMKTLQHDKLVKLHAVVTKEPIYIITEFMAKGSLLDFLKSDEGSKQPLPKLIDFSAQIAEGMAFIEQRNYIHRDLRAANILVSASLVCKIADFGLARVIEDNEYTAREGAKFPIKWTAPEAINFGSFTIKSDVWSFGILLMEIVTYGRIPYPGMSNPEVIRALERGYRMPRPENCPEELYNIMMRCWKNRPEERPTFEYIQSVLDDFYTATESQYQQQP
p97 ATPase inh: inhibitors of human p97 ATPase, primary screen, biochemical; inhibition, % at 8 µM; 220,000 compounds, 0.42% hits; recombinant p97 ATPase, Kinase-Glo ATP luminescence, 3 h; Transitional endoplasmic reticulum ATPase (Homo sapiens), P55072; in the data active = inhibition above about 15%;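 note: 0% = DMSO vehicle and 100% = wells lacking enzyme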
RUNX1 CBFb TR: inhibitors of RUNX1 Runt–CBFb binding, biochemical, TR-FRET | shares compounds with Runt-CBFb FRET | TR-FRET RUNX1 Runt domain-CBFb binding | inhibition, % at 20 µM | 480 compounds, 20% hits | AID 1502, 2009; in the data active = inhibition above about 40%
* marks the source's active call; other numbers are inactive results. Shown are actives, neighbours in structure and some others; about 2.1% of the full set was active somewhere.

Cc1ccc(Cn2ccc(NC(=O)c3cc4nc(-c5ccco5)cc(C(F)(F)F)n4n3)n2)cc1 was read as RanGTP-Impb inh 4, Runt-SMMHC FRET -21, Tb hexokinase -13, Hck-Nef inh 2 and p97 ATPase inh 1.
For CCOC(=O)C1=C(CNCCc2ccc(Cl)cc2)NC(=O)NC1c1ccc2c(c1)OCO2 (stereo unspecified) the results were RanGTP-Impb inh -5, Runt-CBFb FRET 65*, Runt-SMMHC FRET 1, Tb hexokinase 1, Hck-Nef inh 1, p97 ATPase inh 8 and RUNX1 CBFb TR 7.
`COC(=O)c1cc(=O)nc2sc(-c3ccc(F)cc3)nn12` gave RanGTP-Impb inh 0, Runt-CBFb FRET 52*, Runt-SMMHC FRET 5, Tb hexokinase -2, Hck-Nef inh -1, p97 ATPase inh 0 and RUNX1 CBFb TR 22.
Screening CCOC(=O)/C(C#N)=C(\N)C(C)C(=O)Nc1ccccn1 (stereo unspecified) returned RanGTP-Impb inh 4, Runt-CBFb FRET 1, Runt-SMMHC FRET -9, Tb hexokinase 2, Hck-Nef inh 0 and p97 ATPase inh 8.
O=C(NNc1c2ccccc2nc2ccccc12)c1ccc(O)cc1 was read as RanGTP-Impb inh 36*, Runt-CBFb FRET 52*, Runt-SMMHC FRET 58*, Tb hexokinase -6, Hck-Nef inh 1, p97 ATPase inh 6 and RUNX1 CBFb TR -45.
For O=[N+]([O-])c1cccc(C(=S)N2CCN(c3ccccc3)CC2)c1 the results were RanGTP-Impb inh 1, Runt-CBFb FRET 53*, Runt-SMMHC FRET 24, Tb hexokinase 9, Hck-Nef inh 14, p97 ATPase inh 3 and RUNX1 CBFb TR 21.
`CCn1nc(NC(=O)c2ccncc2)c2cc3cc(C)ccc3nc21` gave RanGTP-Impb inh 12, Runt-CBFb FRET 8, Runt-SMMHC FRET 22, Tb hexokinase -6, Hck-Nef inh 6 and p97 ATPase inh 0.
For Cc1c(Cc2ccccc2)sc(/N=C/c2c(O)ccc3ccccc23)c1C(N)=O the results were RanGTP-Impb inh 120*, Runt-CBFb FRET 105*, Runt-SMMHC FRET 63*, Tb hexokinase 13, Hck-Nef inh 9, p97 ATPase inh 2 and RUNX1 CBFb TR 29.
`O=C(COc1cccc(F)c1)N[C@@H](Cc1ccccc1)c1nc2ccccc2[nH]1` gave RanGTP-Impb inh 2, Runt-CBFb FRET 2, Runt-SMMHC FRET 1, Tb hexokinase 1, Hck-Nef inh 1 and p97 ATPase inh -1.
`Cc1cc(C)c(OCCN2CCOCC2)c(Cl)c1` gave RanGTP-Impb inh -6.
For O=C(O)c1ccc(S(=O)(=O)Nc2cccc(CP(=O)(c3ccccc3)c3ccccc3)c2)cc1 the results were RanGTP-Impb inh -5, Runt-CBFb FRET 1, Runt-SMMHC FRET -2, Tb hexokinase -3, Hck-Nef inh -6 and p97 ATPase inh -7.
Screening CCN(CC)c1nc2c3c(nc4c(c3c1C#N)CC(=O)N4c1ccc(Cl)cc1)NC(C)=N2 returned RanGTP-Impb inh 1, Runt-CBFb FRET -2, Runt-SMMHC FRET -5, Tb hexokinase -12, Hck-Nef inh 6 and p97 ATPase inh 7.
`Cc1ccc(NC(=S)N(CCN(C)C)Cc2cccs2)c(C)c1` gave RanGTP-Impb inh -1, Runt-CBFb FRET 54*, Runt-SMMHC FRET 43, Tb hexokinase 7, Hck-Nef inh 22, p97 ATPase inh 4 and RUNX1 CBFb TR 23.
C=CCN1C(=O)/C(=C2/Sc3ccc(OC)cc3N2C)SC1=NCc1ccccc1 was read as RanGTP-Impb inh 1, Runt-CBFb FRET 51*, Runt-SMMHC FRET 37, Tb hexokinase -6, Hck-Nef inh -45, p97 ATPase inh 0 and RUNX1 CBFb TR 10.
Cc1cc(C(=O)Nc2ccc(F)cc2)c2ccccc2n1 was read as RanGTP-Impb inh 2.
`O=C(COc1ccccc1)NNc1c2ccccc2nc2ccccc12` gave RanGTP-Impb inh 5, Runt-CBFb FRET 58*, Runt-SMMHC FRET 81*, Tb hexokinase 1, Hck-Nef inh 1, p97 ATPase inh 6 and RUNX1 CBFb TR -1.
`Cc1cccc(Oc2nc3ccccn3c(=O)c2/C=C(\C#N)C(=O)NC2CCS(=O)(=O)C2)c1C` (stereo unspecified) gave RanGTP-Impb inh 12.
For Cc1ccc(S(=O)(=O)c2c(N)n(CC3CCOC3)c3nc4ccccc4nc23)cc1 (stereo unspecified) the results were RanGTP-Impb inh 0, Runt-CBFb FRET 7, Runt-SMMHC FRET 19, Tb hexokinase -18, Hck-Nef inh 37 and p97 ATPase inh 1.
Cc1ccc2c(c1)sc(C)[n+]2CCCS(=O)(=O)[O-] was read as RanGTP-Impb inh 1, Runt-CBFb FRET 58*, Runt-SMMHC FRET 50, Tb hexokinase 0, Hck-Nef inh 31, p97 ATPase inh -1 and RUNX1 CBFb TR 29.
Screening O=c1oc2c(-c3cccc(F)c3)cc(O)cc2s1 returned RanGTP-Impb inh -1, Runt-CBFb FRET 58*, Runt-SMMHC FRET 9, Tb hexokinase 21, Hck-Nef inh 28, p97 ATPase inh 10 and RUNX1 CBFb TR 23.
Cc1[nH]c2ccccc2c1/C=N/NC(=O)c1ccccc1 was read as RanGTP-Impb inh 1.
Screening CN=C(NC(=O)Nc1c(C)cccc1C)NC(=O)Nc1c(C)cccc1C returned RanGTP-Impb inh -3, Runt-CBFb FRET 0, Runt-SMMHC FRET -2, Tb hexokinase -3, Hck-Nef inh 24 and p97 ATPase inh 6.
`O=C(Nc1ccc(F)cc1)C1CCN(C(=O)NCc2ccccc2)CC1` gave RanGTP-Impb inh 2.
Cc1ccc(S(=O)(=O)N2CCC(C(=O)Nc3nnc(C45CC6CC(CC(C6)C4)C5)s3)CC2)cc1 was read as Runt-CBFb FRET 1, Runt-SMMHC FRET 0, Tb hexokinase -2, Hck-Nef inh -1 and p97 ATPase inh -5.
